Data on twelve compounds can be found in ChEMBL document CHEMBL4330057, “Second generation of diazachrysenes: Protection of Ebola virus infected mice and mechanism of action” (Eur J Med Chem, 2019).

A word on the EC50: it is the midpoint of the concentration-response curve. A word on the EC90: it is the concentration needed for an effect of 90%. Broadly, the CC50 is the concentration giving 50% cytotoxicity. Lower therefore signals harm at low concentration. The solubility (kinetic) is solubility judged after dilution from a stock solution rather than from solid. For orientation: half-life means the time in which the quantity being followed falls by half. A high value points to slow loss. As usually defined, the solubility is how much of the substance goes into solution per volume. The low end stands for a poorly soluble substance, the high end for a readily soluble substance. As usually defined, the Papp A→B is how fast a substance crosses the layer from the apical side. As usually defined, the Papp B→A is how fast a substance crosses the layer from the basolateral side.

Calls of active or inactive are those of the source. The calls are words filed in the database; no cut-off is given here.

Data set [1] relates to Ebolavirus. As to the kind of experiment: Antiviral activity against Ebolavirus H. sapiens-wt/1995/Kikwit-9510621 infected in human HeLa cells assessed as inhibition of viral infection pretreated for 2 hrs followed by viral infection and measured after 48 hrs by EboV GP immunostaining based high content imaging analysis. Type of data set: functional, organism-based.
The nature of data set [2]: Cytotoxicity against human HeLa cells after 2 hrs by high content imaging analysis. Type of data set: cell-based.
Data set [3] in a line: Selectivity index, ratio of CC50 for human HeLa cells to EC50 for Ebolavirus H. sapiens-wt/1995/Kikwit-9510621 infected in human HeLa cells. The data set is classed as toxicity, cell-based. As to conditions: read-out: Ratio CC50/EC50.
Data set [4] is described as follows: Stability in plasma (unknown origin) after 1 hr at 37 degC. The data set is classed as ADME, cell-free. The settings on record: read-out: Stability. In a few lines: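 Compound was incubated in plasma for 1 h at 37 °C, and the percent remaining was reported.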
A short description of data set [5]: Solubility of the compound in pH 7.4 buffer by laser nephelometric method. The data set is classed as physicochemical. In a few lines: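 Solubility at pH 7.4 was measured by laser nephelometry (light scattering), in triplicate.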
Data set [6] has as its target T1, Cytochrome P450 3A4 (Homo sapiens, UniProt P08684). As to the kind of experiment: Inhibition of CYP3A4 (unknown origin) using 7-benzyloxyquinoline as substrate. The data set is classed as ADME. In a few lines: (§1)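 CYP IC50 was taken from the net fluorescent signal after incubation at 37 °C for a set time with active cytochrome P450 enzyme and a fluorescent probe substrate.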

The target of data set [7] is T1, Cytochrome P450 3A4. As to the kind of experiment: Inhibition of CYP3A4 (unknown origin) using dibenzylfluorescein as substrate. The data set is classed as ADME. In outline:
as §1

In data set [8] the target is T1, Cytochrome P450 3A4. The experiment in a line: Inhibition of CYP3A4 (unknown origin) using 7-benzyloxy-4-trifluoromethylcoumarin as substrate. Type of data set: ADME. In outline:
as §1

Data set [9] concerns the target Cytochrome P450 2D6 (Homo sapiens, UniProt P10635). The experiment in a line: Inhibition of CYP2D6 (unknown origin) using 3-(2-(N, N-Diethyl-N-methylamino)ethyl)-7-Methoxy-4-Methylcoumarin as substrate. Type of data set: ADME. As to conditions: read-out: INH. In a few lines:
as §1

In data set [10] the target is Cytochrome P450 2C19 (Homo sapiens, UniProt P33261). The experiment in a line: Inhibition of CYP2C19 (unknown origin) using CEC as substrate. Type of data set: ADME. In a few lines: as §1
Sequence of Cytochrome P450 2C19 (P33261 whole entry): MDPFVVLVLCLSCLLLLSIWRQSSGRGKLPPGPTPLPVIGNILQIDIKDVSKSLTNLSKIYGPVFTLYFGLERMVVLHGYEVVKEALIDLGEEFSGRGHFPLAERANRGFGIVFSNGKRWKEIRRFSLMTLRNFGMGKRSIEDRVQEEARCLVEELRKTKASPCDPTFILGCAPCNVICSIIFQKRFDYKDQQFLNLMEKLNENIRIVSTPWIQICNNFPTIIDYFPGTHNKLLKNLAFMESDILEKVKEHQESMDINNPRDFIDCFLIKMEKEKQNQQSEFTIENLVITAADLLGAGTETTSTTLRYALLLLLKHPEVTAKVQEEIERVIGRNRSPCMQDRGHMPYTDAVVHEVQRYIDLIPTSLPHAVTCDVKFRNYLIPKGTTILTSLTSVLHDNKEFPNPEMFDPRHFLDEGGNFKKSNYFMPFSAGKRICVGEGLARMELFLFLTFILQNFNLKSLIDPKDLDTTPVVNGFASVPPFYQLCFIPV
Data set [11] can be described thus: Clearance in mouse liver microsomes after 1 hr. The data set is classed as ADME, Microsome. The settings on record: read-out: CLH. In a few lines: (§2)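 Substrate depletion with mouse or human liver microsomes, 1 h at 37 °C. Clearance (μL/min/mg) and half-life derived.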
Data set [12] is described as follows: Clearance in human liver microsomes after 1 hr. The data set is classed as ADME, Microsome. As to conditions: read-out: CLH. In a few lines: as §2
In general terms: Liver microsomes are a subcellular fraction often used to study metabolism.

The nature of data set [13]: Half life in mouse liver microsomes. The data set is classed as ADME, Microsome. In outline:
as §2

Data set [14] in a line: Half life in human liver microsomes. Type of data set: ADME, Microsome. In a few lines:
as §2

A short description of data set [15]: Solubility of the compound in deionized water. Type of data set: physicochemical.
Data set [16] deals with Zaire ebolavirus. The experiment in a line: Antiviral activity against Ebolavirus Mayinga infected in Balb/c mouse assessed as protection against viral infection by measuring host survival at 10 mg/kg, ip administered 2 hrs prior to viral infection daily for 6 days and measured for 14 days relative to control. The data set is classed as functional, 1976.
For data set [17], the system named is Zaire ebolavirus. As to the kind of experiment: Antiviral activity against VSV pseudotyped Ebolavirus Mayinga expressing GFP infected in human HeLa cells assessed as inhibition of viral infection at 2 uM pre-incubated for 2 hrs followed by viral infection and measured after 8 hrs by cell mask deep red staining based assay. As to conditions: 1976. The data set is classed as functional, organism-based. In a few lines: (§3)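 HeLa cells pretreated 2 h with compound, then infected with rVSV-EBOV-GP-GFP (8 h) or VSV-GFP (6 h), and stained with Cell Mask Deep Red. Relative inhibition = 1 minus (% GFP-expressing cells normalised to mock). Mean ± SD of three replicates, representative of three independent experiments.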

In data set [18] the test system is Vesicular stomatitis virus. The experiment in a line: Antiviral activity against VSV expressing GFP infected in human HeLa cells assessed as inhibition of viral infection at 2 uM pre-incubated for 2 hrs followed by viral infection and measured after 6 hrs by cell mask deep red staining based assay. The data set is classed as functional, organism-based. In outline: as §3

Data set [19] relates to Zaire ebolavirus. The experiment in a line: Antiviral activity against VSV pseudotyped Ebolavirus Mayinga expressing GFP infected in human HeLa cells assessed as inhibition of viral infection up to 50 uM pre-incubated for 2 hrs followed by viral infection and measured after 8 hrs by high content imaging analysis. The data set is classed as functional, organism-based. As to conditions: 1976. In a few lines:
as §3

The subject of data set [20] is Vesicular stomatitis virus. As to the kind of experiment: Antiviral activity against VSV expressing GFP infected in human HeLa cells assessed as inhibition of viral infection at 50 uM pre-incubated for 2 hrs followed by viral infection and measured after 6 hrs by cell mask deep red staining based assay. The data set is classed as functional, organism-based. In a few lines:
as §3

Data set [21] has as its system Vesicular stomatitis virus. The experiment in a line: Antiviral activity against VSV expressing GFP infected in human HeLa cells assessed as inhibition of viral infection at 0.1 uM pre-incubated for 2 hrs followed by viral infection and measured after 6 hrs by cell mask deep red staining based assay. The data set is classed as functional, organism-based. In a few lines: as §3

A short description of data set [22]: Apparent permeability from apical to basolateral side in MDCK cells. The settings on record: dog. Type of data set: ADME, cell-based, Canis lupus familiaris. In outline:
(§4)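 Apparent permeability measured in MDCK cell monolayers, apical→basolateral and basolateral→apical directions, three biological replicates.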

Data set [23] can be described thus: Apparent permeability from basolateral to apical side in MDCK cells. The data set is classed as ADME, cell-based, Canis lupus familiaris. The settings on record: dog. In a few lines:
as §4

For data set [24], the system named is Ebolavirus. As to the kind of experiment: Antiviral activity against Ebolavirus. The settings on record: Orthoebolavirus. The data set is classed as functional, organism-based.
In data set [25] the test system is Ebolavirus. As to the kind of experiment: Antiviral activity against Ebolavirus infected in mouse assessed as protection against viral infection at 30 mg/kg/day relative to control. The data set is classed as functional.
Where [26] appears, read: Orthoebolavirus, H. sapiens-wt/1995/Kikwit-9510621, HeLa.
Setting [27] is: Orthoebolavirus, H. sapiens-wt/1995/Kikwit-9510621, HeLa, read-out: EC50.

T1 sequence (P08684 whole entry): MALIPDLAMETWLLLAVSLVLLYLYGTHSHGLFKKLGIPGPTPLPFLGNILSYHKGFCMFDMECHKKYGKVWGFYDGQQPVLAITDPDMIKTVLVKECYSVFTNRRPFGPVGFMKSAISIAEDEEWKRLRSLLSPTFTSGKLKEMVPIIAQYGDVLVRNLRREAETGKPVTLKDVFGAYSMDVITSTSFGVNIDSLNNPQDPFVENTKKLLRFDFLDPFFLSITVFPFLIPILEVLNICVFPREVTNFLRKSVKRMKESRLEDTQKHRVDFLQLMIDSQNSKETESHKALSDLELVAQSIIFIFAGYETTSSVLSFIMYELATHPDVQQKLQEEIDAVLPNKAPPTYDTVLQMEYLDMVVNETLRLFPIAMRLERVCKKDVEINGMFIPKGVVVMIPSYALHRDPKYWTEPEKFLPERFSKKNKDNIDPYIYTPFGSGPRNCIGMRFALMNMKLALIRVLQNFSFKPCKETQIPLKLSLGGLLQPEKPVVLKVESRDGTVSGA
Sequence of Cytochrome P450 2D6 (P10635 whole entry): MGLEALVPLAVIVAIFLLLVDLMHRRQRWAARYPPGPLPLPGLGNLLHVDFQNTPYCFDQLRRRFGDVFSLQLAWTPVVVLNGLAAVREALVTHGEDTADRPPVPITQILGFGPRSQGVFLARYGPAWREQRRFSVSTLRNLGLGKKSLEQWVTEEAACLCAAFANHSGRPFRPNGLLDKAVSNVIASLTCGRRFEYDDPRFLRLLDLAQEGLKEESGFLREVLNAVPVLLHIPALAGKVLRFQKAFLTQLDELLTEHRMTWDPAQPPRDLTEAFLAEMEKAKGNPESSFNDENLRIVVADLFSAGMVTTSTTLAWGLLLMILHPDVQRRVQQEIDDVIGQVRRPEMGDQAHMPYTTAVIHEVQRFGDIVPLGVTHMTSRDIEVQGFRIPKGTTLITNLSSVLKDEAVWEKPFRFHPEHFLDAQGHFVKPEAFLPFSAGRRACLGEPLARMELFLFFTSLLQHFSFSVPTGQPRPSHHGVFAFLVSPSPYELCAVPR

In the case of `OC(CNc1ccnc2cccnc12)CN1CCOCC1` (centres undefined), the EC50 result in [1] was “Not Active”.
For `CCN(CC)CCCC(C)Nc1ccnc2c(NC(C)CCCN(CC)CC)ccnc12` (centres undefined), the EC90 in [1] (setting [26]) worked out at 4.73 µM. Besides, in data set [1] (setting [27]), the EC50 was found to be 0.78 µM. The CC50 at 2 h in data set [2] is more than 10 µM. Further, the selectivity ratio in [3] is more than 13. In data set [4], the remaining at 1 h is more than 85%. The same compound displayed a kinetic solubility in data set [5] of more than 0.05 mg/mL. In addition, the INH is more than 10 µM in data set [6], more than 10 µM in data set [7], more than 10 µM in data set [8] and 3.6 µM in data set [10]. For the same compound, in data set [9], the IC50 stood at 8 µM. Besides, the microsomal CLint is 32.9 µL/min/mg in data set [11] and less than 23 µL/min/mg in data set [12]. The half-life in [13] was 0.7 h; in [14] it was more than 1 h. Besides, the solubility in data set [15] is not below 25 mg/mL. Further, in data set [16], the Activity is given as 40%. The outcome in data set [17], in data set [19] and in [20] was Active. Besides, the result in data set [18] and in data set [21] was inactive.
Turning to `CCN(CC)CCCNc1ccnc2c1ccc1c2ccc2c(NCCN3CCOCC3)ccnc21`, the EC90 in [1] (setting [26]) came out at 4.85 µM. Moreover, the concentration giving a half-maximal response (EC50) in data set [1] (setting [27]) was 0.79 µM. This compound also gave a CC50 at 2 h in data set [2] of more than 10 µM. The selectivity ratio in data set [3] was more than 12.6.
For `CCN(CC)CCNc1ccnc2c(NCCN(CC)CC)ccnc12` the same measures were 62.6 µM, 14.1 µM, more than 25 µM and more than 1.8.
In the case of `COc1cc2nc(N3CCN(C(=O)c4ccco4)CC3)nc(N)c2cc1OC` [PRAZOSIN], the Papp A→B in [22] lay within 27.6 to 30 ×10⁻⁶ cm/s. Moreover, the Papp B→A in data set [23] was in the range of 48.6 to 58.9 ×10⁻⁶ cm/s.
For `NCCCNc1ccnc2c1ccc1c2ccc2c(NCCCN)ccnc21`, the EC90 in data set [1] (setting [26]) amounted to 20.5 µM. Moreover, the 50% effective concentration (EC50) in data set [1] (setting [27]) came out at 10 µM. This compound also came in with a CC50 at 2 h in data set [2] of more than 10 µM. For the same compound, the selectivity ratio in data set [3] was more than 1.
For `CC(C)NCC(O)COc1cccc2ccccc12` (centres undefined) [PROPRANOLOL], the Papp A→B in data set [22] is 37.7 to 39 ×10⁻⁶ cm/s. Moreover, the Papp B→A in data set [23] fell in the range of 41.6 to 42.9 ×10⁻⁶ cm/s.
On to `CCN(CC)CCCNc1ccnc2c(NCCCN(CC)CC)ccnc12`, for which the EC90 in data set [1] (setting [26]) was determined as 37.4 µM. Further, the EC50 in data set [1] (setting [27]) stood at 4.82 µM. This compound had a CC50 at 2 h in [2] of more than 10 µM. For the same compound, the selectivity ratio in data set [3] is more than 2. Besides, the remaining at 1 h in data set [4] is more than 85%. In addition, in data set [5], the kinetic solubility was more than 0.05 mg/mL. Further, the INH in [6], in data set [7], in data set [8] and in [10] was more than 10 µM each time. In [9], the IC50 was more than 10 µM. Besides, the microsomal CLint in data set [11] and in data set [12] was less than 23 µL/min/mg throughout. For the same compound, the half-life in data set [13] and in [14] was more than 1 h throughout. In data set [15], this compound registered a solubility not below 25 mg/mL.
Compound `NC(=O)c1nc(F)cnc1O` yielded an EC50 in [24] of 67 µM. The Activity in data set [25] turned out to be 100%.
As to `NCCCCNc1ccnc2c1ccc1c2ccc2c(NCCCCN)ccnc21`, the EC90 in data set [1] (setting [26]) is 23.5 µM. Moreover, the concentration for a half-maximal effect (EC50) in [1] (setting [27]) was 10 µM. The CC50 at 2 h in data set [2] was more than 10 µM. In addition, the selectivity ratio in data set [3] is more than 1.
For `c1cc(NCCN2CCOCC2)c2nccc(NCCN3CCOCC3)c2n1`, the concentration for a half-maximal effect (EC50) entry in [1] was “Not Active”. Also, in data set [2], the CC50 at 2 h was more than 25 µM.
In the case of `c1cc(NCCCN2CCOCC2)c2nccc(NCCCN3CCOCC3)c2n1`, the EC50 in [1] (setting [27]) stood at 10 µM.
